The test system of assay [1] is MT2. In words: (§1) Compound tested for the inhibition of HIV-induced cytopathogenicity in MT-2 cells. To be noted: Homo sapiens. It counts as functional. The essentials:
(§2)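 MT-2 cells (2 × 10^3/well) infected with 100 TCID50s of HIV-1LAI in presence of various agent concentrations; 37 °C for 7 days. Viability read by MTT (7.5 mg/mL in PBS), 2 h at 37 °C, formazan dissolved in acidified 2-propanol with 4% Triton X-100, OD 570 nm. IC50/IC75 from inhibition of cytopathogenicity; duplicate assays, mean of two or three.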

The test system of assay [2] is MT2. The description is as §1. It counts as functional, cell-based. To be noted: Homo sapiens. The essentials: as §2
Assay [3] deals with Human immunodeficiency virus type 1 protease (Human immunodeficiency virus 1, UniProt Q72874). In words: Inhibitory activity against human immunodeficiency virus 1 protease.

pIC50, pKi: −log10 of the molar value.

Compound `CC(C)CN(CC(O)C1CCCCCCCCOc2c(O)cccc2C(=O)N1)S(=O)(=O)c1ccc2c(c1)OCO2` (configuration not stated) gave a 75% effect concentration (IC75) with MT2 [1] of over 1000 nM. Besides, the pIC50 with MT2 [2] was under 6.00. Further, the pKi in assay [3] is 8.52.
In assay [3], `COc1ccc(S(=O)(=O)N(CC(C)C)CC(O)C2CCCCCCCOc3c(O)cccc3C(=O)N2)cc1` (configuration not stated) showed a pKi of 9.00.
For the compound `C=CCCCCC(NC(=O)c1cccc(O)c1OCC=C)C(O)CN(CC(C)C)S(=O)(=O)c1ccc(OC)cc1` (configuration not stated), in assay [3], the pKi was 7.92. This pKi lies 1.08 log units lower than the previous one.
The compound `CC(C)CN(C[C@@H](O)[C@H](Cc1ccccc1)NC(=O)O[C@H]1CCOC1)S(=O)(=O)c1ccc(N)cc1` came in with a 75% effect concentration (IC75) with MT2 [1] of 79 nM. Further, in the assay with MT2 [2], the pIC50 was 7.55.
`CC(C)(C)NC(=O)[C@@H]1C[C@@H]2CCCC[C@@H]2CN1C[C@@H](O)[C@H](Cc1ccccc1)NC(=O)[C@H](CC(N)=O)NC(=O)c1ccc2ccccc2n1` gave an IC75 in the assay with MT2 [1] of 47 nM. The compound also gave a pIC50 in the assay on MT2 [2] of 7.92.
For `C=CCCCCC(NC(=O)c1cccc(O)c1OCCC=C)C(O)CN(CC(C)C)S(=O)(=O)c1ccc(OC)cc1` (configuration not stated), the IC75 in the assay on MT2 [1] is over 1000 nM. In the assay on MT2 [2], this compound showed a pIC50 of under 6.00. In assay [3], this compound gave a pKi of 8.70.
As to `COc1ccc(S(=O)(=O)N(CC(C)C)CC(O)C2CCCC/C=C\COc3c(O)cccc3C(=O)N2)cc1` (configuration not stated), the pKi in assay [3] is 8.70.
Take `CCCCCCCC(NC(=O)c1cccc(O)c1O)C(O)CN(CC(C)C)S(=O)(=O)c1ccc(OC)cc1` (configuration not stated): the pKi in assay [3] is 6.57.
For `COc1ccc(S(=O)(=O)N(CC(C)C)CC(O)C2CCCCCCCCOc3c(O)cccc3C(=O)N2)cc1` (configuration not stated), it took 740 nM to reach the 75% level in the assay with MT2 [1] (IC75). In the assay on MT2 [2], this compound showed a pIC50 of 6.52. Besides, the pKi in assay [3] was 9.15.
The compound `C=CCCCCC(NC(=O)c1cccc(O)c1OCCCC=C)C(O)CN(CC(C)C)S(=O)(=O)c1ccc(OC)cc1` (configuration not stated) had a negative-log Ki (pKi) in assay [3] of 8.05.
`C=CCCCCC(NC(=O)c1cccc(O)c1OCCC=C)C(O)CN(CC(C)C)S(=O)(=O)c1ccc2c(c1)OCO2` (configuration not stated) had a pKi in assay [3] of 7.70.
In turn, `COc1ccc(S(=O)(=O)N(CC(C)C)CC(O)C2CCCCCCCCCOc3c(O)cccc3C(=O)N2)cc1` (configuration not stated) showed an IC75 in the assay on MT2 [1] of over 1000 nM. This compound also gave a pIC50 with MT2 [2] of 6.25. Also, the pKi in assay [3] was 8.70.

As usually defined, the IC75 is the point of the concentration-response curve where the effect stands at 75%. A low value points to an effect from little substance. A word on the pIC50: it is the negative decadic logarithm of the IC50, by convention in mol/L. Lower therefore signals a large IC50. For orientation: pKi means the negative decadic logarithm of the Ki, by convention in mol/L. The low end stands for a high Ki, the high end for a low Ki.
